Test system: MS2 coat protein
Assay: apparent Kd, MS2 coat protein; higher = weaker binding; RNA-MaP array; FMN 200 µM where present
Summary of the method: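 The apparent Kd is reported as the median of filtered per-cluster binding-curve fits. To get these curves, designs transcribed by stalled E. coli RNA polymerase on Illumina sequencing-chip clusters were titrated with SNAP-549-labelled MS2 coat protein from 0.7 or 1.5 nM, doubling to 3 µM. Titrations were run without and then with constant ligand in 100 mM Tris-HCl pH 7.5, 80 mM KCl, 4 mM MgCl2, BSA, DTT, yeast tRNA and Tween-20, and green signal was normalised to red-channel RNA signal and control-cluster median Fmax.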

[1] = designed as: OFF switch for flavin mononucleotide, no ligand
[2] = ligand present: flavin mononucleotide, designed as: OFF switch for flavin mononucleotide
[3] = designed as: ON switch for flavin mononucleotide, no ligand
[4] = ligand present: flavin mononucleotide, designed as: ON switch for flavin mononucleotide

Sequence | apparent Kd [1] [µM] | apparent Kd [2] [µM] | apparent Kd [3] [µM] | apparent Kd [4] [µM]
GUCAGCUCGUGAGGAUAUAGAACACUGCUUCGGCAGUGUAUUAAGAUCACAUGAGGAUCACCCAUGUAGAAGGCACGAGCUGAU | 0.00512 | 0.00933 | – | –
AUCAGCUCGUCAGGAUAUACGUCACUGCGUCAGCAGUGAGGUAAGAUCACAUGAGGAUCACCCAUGUAGAAGGGACGAGCUGAU | 0.00609 | 0.0132 | – | –
UAGAUGGGAGGAUAUACGUAGUUGCAGGUUCGUGUGGUGCUACAUGAGGAUCACCCAUGUAGAAGGCCCGUCUU | 0.0146 | 0.0406 | – | –
GGUGCGUAUGUGAGGAUAUGCUGGUCCUUGGAUCGGCAGAAGGUACAUGAGGAUCACCCAUGUGGUGUCGUUCU | 0.382 | 0.251 | – | –
CGAUUAUUGAUCCAUUUUUACAACAUGAGGAUCACCCAUGUGCAGGAUAUCGUGGUGAUUAACUACGAGAAGGGCAAAUUCACG | 0.123 | 0.22 | – | –
AUAGGUUAAGGAGGAUAUAGAGGGAGAAGUAAACAUGAGGAUCACCCAUGUAUUUAAUUAGUUUACUAGAAGGCUUAUGAUUGU | – | – | 0.0392 | 0.0437
GAGCUGUGAGGAUAUACAUGAGGAUCACCCAUGUUAAGGAAGUCGGGAUUAAUUUAGUGUAGAAGGCACUUAUU | 0.0399 | 0.0416 | – | –
GGAUAGGACAGAGGAUAUACGUGCUAGAGAUACUAGCAAAAUUUCCACACAUGAGGAUCACCCAUGUAGAAGGCUGUCCUAUCG | – | 0.00757 | – | –
UCAUAAGAACAAGGAUAUCAAUAAAAUAUAAAUGCUACAUGAGGAUCACCCAUGUUUUAGCAUGGUGAGAAGGUGUAUUUACGG | – | – | 0.0678 | 0.0425
UUACUCAUGUAAGGAUAUGCAGCCGAAGCGGCUGCAGAAGGUACUAUAAUACAUGAGGAUCACCCAUGUAAAAUAAAUAAAGUU | – | – | 0.0204 | 0.0163
AUUGUUAAGGUAGGAUAUAGUAAAAUGAUUUAAUUAGAAGGAUCUCACAUGAGGAUCACCCAUGUAAGAGGAUUACCCAUGUAU | 0.0145 | 0.0132 | – | –
GGUGUGUUAGGAUAUCGCGGCGGCGGCGUUUGUUGUUGUUGUGAGAAGGGACAUGAGGAUCACCCAUGUGCGCC | 0.0244 | 0.0272 | – | –
UAAAAGCGGAAGGAUAUGUGUCUAAAGUCUGUAGCAGAAGGUCCGACAUGAGGAUCACCCAUGUGACCUGGUGC | 0.0111 | 0.0139 | – | –
UAUUAACAUGUAGGAUAUCUGCACGAUUAGUGCAGAGAAGGACAUGAGGAUCACCCAUGUAGAUCAUAAUAAUUUAAUUUAAUU | 0.133 | 0.422 | – | –
GGCAGACAUGAGGAUCACCCAUGUCGGCCGUUAGGAGGAUAUCGGUGAUAUCUGUCUCGCCGAGAAGGUUUAAUUA | – | – | 0.0115 | 0.0121
UCAUUUAUCACAGGAUAUAUUAGUAUACAGUUGUUUGGCUCUUACAUAUUAAUAGAAGGGUGAAACAUGAGGAUCACCCAUGUA | – | – | 0.621 | 0.224
CCGGUUUAUGGAGGAUAUGGAGCCUUAUUGGCUCCAGAAGGCUAAUAACAUGAGGAUCACCCAUGUCGGCGGUCUAAUGACCGA | – | – | 0.0331 | 0.0206
ACUUGCUUGCAGAAGGGUGACAUGAGGAUCACCCAUGUAGCGGGCUGGCGUAAAGUCAGCGCGCCACAGGAUAUGCAGGCCUCG | – | – | 0.0612 | 0.0476
UCCUUGUCCUGAGGAUAUCCGUGGUUCCCGAAAGGAGAAGGCAGGACAUGAGGAUCACCCAUGUACCCAGAUAUCGUACAGAGA | 0.0504 | 0.36 | – | –
CCUAAGGACACAGGAUAUAGCGUGAUGGCUGGACUCCAACGGCGAGCGGCGCUAGAAGGGUGACCACAUGAGGAUCACCCAUGU | – | – | 0.496 | 0.195
GAUUCGGGAGGAUAUACAUGAGGAUCACCCAUGUAUAUAUAAUAUAUUAAAUUAUCAUGUAGAAGGUUUGGGUC | 0.0243 | 0.0234 | – | –
AAUUAGUGUGUGAGGAUAUUGGUGGAAUGACAUAUUAAGAAGGCACAUGAGGAUCACCCAUGUGGGAUGUCACG | 0.0109 | 0.0136 | – | –
UUUACCAGAGGAUAUGCGAAUAAAUAAAACUUUUUUUUUUAACAUGAGGAUCACCCAUGUAGAAGGCUGCUUUU | 0.0254 | 0.0236 | – | –
AUAUCUAUAUCAGGAUAUGGACAGGCCUGUCCGUAUUGAGACAGUAACAUGAGGAUCACCCAUGUCCAGAAGGGAUCUAUAUAU | 0.0537 | 0.0457 | – | –
CAUACGUCAGGAUAUCUGAUGUCUAACUUCGGUUAGACAUCAGAGAAGGGACAUGAGGAUCACCCAUGUAUGAA | 0.118 | 0.13 | – | –
CGGAAUUGUACAGGAUAUGAGGGUACCUGAGCCUCAGAAGGGUAGACCGACAUGAGGAUCACCCAUGUAUGCGGAUAACGUCCG | – | – | 1.18 | 0.592
GGCGAACAGGCUAACAUGAGGAUCACCCAUGUGGACUCAUGGUAGGAUAUCGGGAAGGAGGAAACCGAGAAGGGCCGGUGAGCG | – | – | 0.158 | 0.0395
UGUCGGAGCAGAGGAUAUUACAUGAGGAUCACCCAUGUCUGAACCAAUAGCUGGAAACAGCAAUGUAAGAAGGCUGCUCCGACA | 0.154 | 0.432 | – | –

Sequence | apparent Kd [1] [µM] | apparent Kd [2] [µM] | apparent Kd [3] [µM] | apparent Kd [4] [µM]
CGGUCGAUGUAAGGAUAUCGACUGGAUAACAGUCGAGAAGGUACAUGAGGAUCACCCAUGUAAACCUAUAAUAAAUAACGACCG | 0.0112 | 0.0146 | – | –
UGUAUUAACGGAGGAUAUCGAUAUCAAACAUGAGGAUCACCCAUGUUGAGGAUCACCCAUGUCCACGAGAAGGCCGGCGUACUC | – | – | 0.0303 | 0.03
ACAUGAGGAUCACCCAUGUAGAAUGAAGAAGGUAGAUACUUGAGGCUCACCCAUGUACAUAGGACUAAGGAUAUUCUAAUAAUU | – | – | 0.025 | 0.022
AAAACAUGAGGAUCACCCAUGUUUAGAUCGGUCGAUAGAAGUGAGGAUAUACGAAGUUAAGGCUGGUAGAAGGCACUGGGUACA | – | – | 0.0398 | 0.0333
UCGCCACAUGAGGAUCACCCAUGUCAGGAUAUCUAGAUGCGUCUUGAGCUCAAGCGCUGGAGAAGGGAUUGGGU | 0.235 | 0.0675 | – | –
AAUGGCAUAGAGAAGGCGCCGCAGCUCUUCCUCCCAUCCCAACGACAUGAGGAUCACCCAUGUAGCGAGGAUAUCUAUACCGUC | 0.00708 | 0.0125 | – | –
UUAAAUCAUGUAGGAUAUGCAUGGCGAAGCUACGCAGAAGGACAUGAGGAUCACCCAUGUUAUAGCGUCUGGAAACAGAUGCAA | 0.101 | 0.177 | – | –
GUCUGGCUAGGAUAUACAUAGUCCACGAGUCGGUUGCCCUGACAUGAGGAUCACCCAUGUAGAAGGAGCGAGAA | 0.0194 | 0.0186 | – | –
GGUGCAUAUGAGAAGGCGAUCAUGAAACAUGAUCGAGGAUAUCAUGUAAACAUGAGGAUCACCCAUGUAUGGGAAAAGUGCACC | – | – | 0.0648 | 0.00854
AAAAUAAGAACAGGAUAUGUGGGUUCGAAAAGCAAAGCUUUCCACAUGAGGAUCACCCAUGUGCCACAGAAGGGUUCGGGUGAU | – | – | 0.0691 | 0.0274
AAAUUUAACGAAGGAUAUGCUAACAUGAGGAUCACCCAUGUGUGCUUUGUGUUGCUGAAAUUGGAGCAGAAGGUCGUAUACAUA | 0.0954 | 0.145 | – | –
AAAACAUGAGGAUCACCCAUGUUAAGAUCGGUCAAUAGAAGUGAGGAUAUACGAAGUUAAGGCUGGUAGAAGGCACUGGGUACA | – | – | 0.0435 | 0.0371
GCUGCGCGAGGAUAUGCGGUUUGUGCUGUGGCCCGUGGCGUACAUGAGGAUCACCCAUGUAGAAGGCGUGUGGG | 0.0261 | 0.029 | – | –
UUCGAACAAGUCAGGAUAUGGUUAUUGGUGUGUGACUAGAAGGGACAUGAGGAUCACCCAUGUGCACCUACCAU | 0.016 | 0.0167 | – | –
UUUAUACAUGAGGAUCACCCAUGUCAAUGUAGUCGAGGAUAUGGGCAGCCGUGAGGCGUACUAGAAGGCGAAGAGG | – | – | 0.203 | 0.0649
GCUGACGAUGUAGGAUAUCUCGACGAUAAGUCGAGAGAAGGACAUGAGGAUCACCCAUGUAAACUCGCGUCAGCGAGGAAACUC | 0.0179 | 0.0201 | – | –
ACUUACUGAGGAUAUACAUAGAUUUACAUGAGGAUCACCCAUGUUCCUCUAUGUAUAUAUGUAGAAGGCAGAAGUU | 0.0263 | 0.0978 | – | –
UGGACCGAGCUAUCGGUUGACUGGGAGGAUAUGACAUGAGGAUCACCCAUGUGGGAUCUAAAUUGUCAGAAGGCUCGUUCUGGG | – | 0.234 | – | –
GGAAGCACGACGGAGCUAAGGUAGAAGGAUAUCCACGGCUAUAUCCACAUGAGGAUCACCCAUGUGGAGAAGGUCUAUCUUAAG | 0.00551 | 0.0088 | – | –
CAGCGACAUGGAGGAUAUAGGGCCCAAGGGCACCUAGAAGGCCAAAAGCAGACAGGUCACAUGAGGAUCACCCAUGUACGCCAG | – | – | 0.241 | 0.0163
GGUCGUCACAUCUACAUGAGGAUCACCCAUGUCAAAAGACAUGAGGAUAUGCUACCUAAUUGGUAGCAGAAGGCAUGGACGACC | – | – | 1.29 | 0.072
GAAAUUACAUGAGGAUCACCCAUGUAGGAUAUCGCUAUUGUAAUCAUGUUACAUGAUUACAAUAGCGAGAAGGACGUGAGAAAG | 0.0229 | 0.0256 | – | –
UGUCGGAGCAGAGGAUAUUACAUGAGGAUCACCCAUGUAUGAACCAAUAGCUGGAAACAGGAAUGUAAGAAGGCUGCUCCGACA | 0.00617 | 0.0301 | – | –
UAUAUAUAGUAAGGAUAUGUAUAUAUUUUGUAAACAGAAGGUACUGACAUGAGGAUCACCCAUGUUUUAGUGUGGGCAUGUAGA | 0.0808 | 0.13 | – | –
AUAAUUAAGCGAGGAUAUAUAUAGAAUAAUUAUAUAGAAGGCGCAAAACAUGAGGAUCACCCAUGUCACCCAUGUUGUGUGUAA | – | – | 0.121 | 0.0473
GUACUACAUGAGGAUCACCCAUGUGAGGAUAUGCGAAUUUCAUCAAAAGAUGAAAUUUGCAGAAGGCACUGUAC | 0.0467 | 0.034 | – | –
GUAGGAAUCACAGGAUAUGCAUGCGCCGCUUCGUUCUACAUGAGGAUCACCCAUGUGUGGUCCGUGUAGAAGGGUGUUUGCUAC | – | – | 0.0339 | 0.0116

From the EternaBench riboswitch data
